Data: ChEMBL document CHEMBL4024768, “Discovery and Optimization of Thiazolidinyl and Pyrrolidinyl Derivatives as Inhaled PDE4 Inhibitors for Respiratory Diseases” (J Med Chem, 2017)
Calls of active or inactive are those of the source. The calls are words filed in the database; no cut-off is given here.

Assays:
[1] = molecular target: cAMP and cAMP-inhibited cGMP 3',5'-cyclic phosphodiesterase 10A (Homo sapiens, UniProt Q9Y233); assay: Inhibition of human recombinant PDE10A2 expressed insect sf9 cells by radiometric assay
Chain of cAMP and cAMP-inhibited cGMP 3',5'-cyclic phosphodiesterase 10A (Q9Y233 whole entry): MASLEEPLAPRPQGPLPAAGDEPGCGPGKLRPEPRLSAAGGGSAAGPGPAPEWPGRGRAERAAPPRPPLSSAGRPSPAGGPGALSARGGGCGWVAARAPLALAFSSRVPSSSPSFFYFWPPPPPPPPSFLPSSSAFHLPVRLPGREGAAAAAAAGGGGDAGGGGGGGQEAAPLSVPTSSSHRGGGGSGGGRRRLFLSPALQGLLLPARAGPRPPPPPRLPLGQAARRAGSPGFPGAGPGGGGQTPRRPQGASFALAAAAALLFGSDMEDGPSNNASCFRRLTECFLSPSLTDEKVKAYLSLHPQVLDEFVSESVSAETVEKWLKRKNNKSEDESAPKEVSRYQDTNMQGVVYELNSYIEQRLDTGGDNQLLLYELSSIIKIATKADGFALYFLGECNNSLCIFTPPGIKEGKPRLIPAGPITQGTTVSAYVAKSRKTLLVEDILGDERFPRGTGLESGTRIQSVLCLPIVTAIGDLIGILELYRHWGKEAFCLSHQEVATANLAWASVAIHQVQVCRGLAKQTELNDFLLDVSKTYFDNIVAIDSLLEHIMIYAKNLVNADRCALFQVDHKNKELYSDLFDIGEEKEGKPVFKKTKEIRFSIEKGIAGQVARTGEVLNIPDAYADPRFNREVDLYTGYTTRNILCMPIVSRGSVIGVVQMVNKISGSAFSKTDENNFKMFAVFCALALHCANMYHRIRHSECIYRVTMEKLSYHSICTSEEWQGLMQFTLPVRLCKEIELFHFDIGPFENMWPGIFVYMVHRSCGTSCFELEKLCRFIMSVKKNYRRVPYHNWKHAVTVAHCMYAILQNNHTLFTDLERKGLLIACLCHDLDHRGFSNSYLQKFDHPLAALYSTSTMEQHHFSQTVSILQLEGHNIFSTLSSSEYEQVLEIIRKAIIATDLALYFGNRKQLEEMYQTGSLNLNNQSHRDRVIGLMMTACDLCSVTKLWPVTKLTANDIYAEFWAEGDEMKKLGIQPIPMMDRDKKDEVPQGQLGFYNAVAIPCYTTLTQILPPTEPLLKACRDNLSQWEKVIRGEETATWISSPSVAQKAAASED
Procedure, shortened: (§1)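 Human recombinant PDEs expressed in Sf9 cells, except PDE6 purified from bovine retina. Radiometric two-step method, modified from Thompson and Appleman. Five concentrations in duplicate, starting at 30 μM with 1:10 serial dilution, 1% final DMSO.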

[2] = MRTlast in Sprague-Dawley rat plasma at 1 umol/kg, it administered as micronized powder measured up to 24 hrs post dose by electrospray LC-MS analysis; format: ADME, cell-free; conditions: inhaled or intranasal
Procedure, shortened: (§2)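 Sprague-Dawley rats (250−400 g) dosed intratracheally with micronized dry powder blended with coarse lactose, delivered by insufflator under isoflurane anaesthesia. Blood collected in heparinized tubes and spun at 1200g for 15 min. Lung sampled at 0.25, 1, 2, 4, 8, 16 and 24 h, n = 3 per time point.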

[3] = molecular target: Voltage-gated inwardly rectifying potassium channel KCNH2 (Homo sapiens, UniProt Q12809); assay: Inhibition of human ERG at 1 uM
Chain of Voltage-gated inwardly rectifying potassium channel KCNH2 (Q12809 whole entry): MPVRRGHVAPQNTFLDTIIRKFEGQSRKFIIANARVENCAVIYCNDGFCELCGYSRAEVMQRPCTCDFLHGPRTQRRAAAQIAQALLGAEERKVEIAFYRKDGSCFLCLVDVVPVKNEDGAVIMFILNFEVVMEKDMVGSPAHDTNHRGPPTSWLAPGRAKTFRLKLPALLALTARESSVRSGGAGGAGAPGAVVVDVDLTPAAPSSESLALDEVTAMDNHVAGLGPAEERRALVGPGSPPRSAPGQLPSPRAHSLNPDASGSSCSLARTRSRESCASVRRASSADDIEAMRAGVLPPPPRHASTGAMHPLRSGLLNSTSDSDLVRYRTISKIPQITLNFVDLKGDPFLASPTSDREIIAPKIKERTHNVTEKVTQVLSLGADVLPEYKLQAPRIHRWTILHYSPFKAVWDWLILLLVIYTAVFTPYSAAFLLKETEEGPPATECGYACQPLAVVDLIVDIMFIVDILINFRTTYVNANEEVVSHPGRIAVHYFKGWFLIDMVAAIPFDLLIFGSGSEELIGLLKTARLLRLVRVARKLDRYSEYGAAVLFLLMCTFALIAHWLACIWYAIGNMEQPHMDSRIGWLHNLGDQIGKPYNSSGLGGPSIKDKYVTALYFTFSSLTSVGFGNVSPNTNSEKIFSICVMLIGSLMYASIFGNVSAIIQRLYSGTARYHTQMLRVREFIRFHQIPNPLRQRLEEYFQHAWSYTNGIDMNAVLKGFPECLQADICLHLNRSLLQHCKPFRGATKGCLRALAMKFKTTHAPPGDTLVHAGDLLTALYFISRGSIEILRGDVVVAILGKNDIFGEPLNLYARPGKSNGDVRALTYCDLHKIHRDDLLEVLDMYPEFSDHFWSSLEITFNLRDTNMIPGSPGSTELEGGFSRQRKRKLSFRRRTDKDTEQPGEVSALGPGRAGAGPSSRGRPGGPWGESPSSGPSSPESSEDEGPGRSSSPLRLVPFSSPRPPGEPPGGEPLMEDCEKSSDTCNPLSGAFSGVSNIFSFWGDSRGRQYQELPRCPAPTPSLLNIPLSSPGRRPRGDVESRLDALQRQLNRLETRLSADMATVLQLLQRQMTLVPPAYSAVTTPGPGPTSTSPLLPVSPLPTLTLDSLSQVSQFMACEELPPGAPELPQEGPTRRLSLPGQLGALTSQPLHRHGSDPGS

[4] = molecular target: T1, Amine oxidase [flavin-containing] A (Homo sapiens, UniProt P21397); assay: Binding affinity to human monoamine oxidase A at 1 uM
T1 sequence (P21397 whole entry): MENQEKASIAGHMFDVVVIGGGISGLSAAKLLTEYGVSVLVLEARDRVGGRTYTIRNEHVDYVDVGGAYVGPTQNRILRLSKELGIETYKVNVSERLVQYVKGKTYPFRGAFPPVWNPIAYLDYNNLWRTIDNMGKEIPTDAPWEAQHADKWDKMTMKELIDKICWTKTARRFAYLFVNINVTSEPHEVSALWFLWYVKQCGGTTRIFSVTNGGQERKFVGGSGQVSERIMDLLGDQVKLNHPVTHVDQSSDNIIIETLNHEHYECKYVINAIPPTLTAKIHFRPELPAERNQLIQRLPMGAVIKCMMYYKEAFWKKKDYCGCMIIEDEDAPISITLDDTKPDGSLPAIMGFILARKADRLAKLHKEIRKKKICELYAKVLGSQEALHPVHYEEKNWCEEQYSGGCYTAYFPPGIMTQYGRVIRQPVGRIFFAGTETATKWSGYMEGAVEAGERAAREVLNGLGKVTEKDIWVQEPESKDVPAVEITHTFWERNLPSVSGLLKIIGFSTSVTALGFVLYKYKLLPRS
Procedure, shortened: (§3)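 Off-target screening panel of about 400 receptors, enzymes and ion channels, run at 1 μM. Result expressed as % binding.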

[5] = molecular target: Dual 3',5'-cyclic-AMP and -GMP phosphodiesterase 11A (Homo sapiens, UniProt Q9HCR9); assay: Inhibition of human recombinant PDE11A4 expressed insect sf9 cells by radiometric assay; procedure, shortened: as §1
Chain of Dual 3',5'-cyclic-AMP and -GMP phosphodiesterase 11A (Q9HCR9 whole entry): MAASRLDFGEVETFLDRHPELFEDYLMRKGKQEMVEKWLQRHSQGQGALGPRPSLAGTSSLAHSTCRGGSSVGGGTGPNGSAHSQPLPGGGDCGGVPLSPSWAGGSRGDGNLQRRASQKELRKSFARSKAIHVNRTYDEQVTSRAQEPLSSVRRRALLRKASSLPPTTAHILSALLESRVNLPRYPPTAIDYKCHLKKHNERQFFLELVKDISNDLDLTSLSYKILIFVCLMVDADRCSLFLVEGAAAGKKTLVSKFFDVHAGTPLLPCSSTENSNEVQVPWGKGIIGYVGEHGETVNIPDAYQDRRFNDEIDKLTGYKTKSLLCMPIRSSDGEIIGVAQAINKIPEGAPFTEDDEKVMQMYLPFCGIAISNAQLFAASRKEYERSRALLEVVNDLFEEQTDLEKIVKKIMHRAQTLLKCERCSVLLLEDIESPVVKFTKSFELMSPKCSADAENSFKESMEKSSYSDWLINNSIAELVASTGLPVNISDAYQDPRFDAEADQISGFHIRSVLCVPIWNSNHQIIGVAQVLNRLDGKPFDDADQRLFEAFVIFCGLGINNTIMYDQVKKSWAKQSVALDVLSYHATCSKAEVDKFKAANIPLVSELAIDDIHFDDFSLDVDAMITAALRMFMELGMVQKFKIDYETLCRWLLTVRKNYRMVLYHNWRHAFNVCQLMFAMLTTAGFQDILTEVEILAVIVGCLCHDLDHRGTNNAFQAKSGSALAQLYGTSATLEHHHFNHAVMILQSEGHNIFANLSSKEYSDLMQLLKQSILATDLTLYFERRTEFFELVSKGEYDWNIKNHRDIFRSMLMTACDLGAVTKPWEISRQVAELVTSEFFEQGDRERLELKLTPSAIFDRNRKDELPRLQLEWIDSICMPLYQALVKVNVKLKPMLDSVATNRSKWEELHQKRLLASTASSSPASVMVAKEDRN

[6] = Stability in human hepatocytes assessed as parent compound remaining at 10 uM after 60 mins by LC-MS/MS analysis; format: ADME, cell-based, Hepatocyte; conditions: read-out: Stability
Procedure, shortened: (§4)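 Pooled mixed-sex cryopreserved human hepatocytes (1 million cells/mL) in Leibovitz L-15 at 37 °C, compound at 10 μM in duplicate. Sampled at 0 and 60 min. Protein-free supernatant evaporated under nitrogen, reconstituted in mobile phase and analysed by LC−MS/MS. Cell-free medium incubation for 60 min as control.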

Lung = assay: Tlast in Sprague-Dawley rat lung at 1 umol/kg, it administered as micronized powder measured up to 24 hrs post dose by electrospray LC-MS analysis; format: ADME, tissue-based; conditions: in vivo, inhaled_or_intranasal; procedure, shortened: as §2
Cytochrome P450 2C19 = Cytochrome P450 2C19 (Homo sapiens, UniProt P33261); assay: Binding affinity to human liver microsomes CYP2C19 at 1 uM; format: ADME; procedure, shortened: as §3
Chain of Cytochrome P450 2C19 (P33261 whole entry): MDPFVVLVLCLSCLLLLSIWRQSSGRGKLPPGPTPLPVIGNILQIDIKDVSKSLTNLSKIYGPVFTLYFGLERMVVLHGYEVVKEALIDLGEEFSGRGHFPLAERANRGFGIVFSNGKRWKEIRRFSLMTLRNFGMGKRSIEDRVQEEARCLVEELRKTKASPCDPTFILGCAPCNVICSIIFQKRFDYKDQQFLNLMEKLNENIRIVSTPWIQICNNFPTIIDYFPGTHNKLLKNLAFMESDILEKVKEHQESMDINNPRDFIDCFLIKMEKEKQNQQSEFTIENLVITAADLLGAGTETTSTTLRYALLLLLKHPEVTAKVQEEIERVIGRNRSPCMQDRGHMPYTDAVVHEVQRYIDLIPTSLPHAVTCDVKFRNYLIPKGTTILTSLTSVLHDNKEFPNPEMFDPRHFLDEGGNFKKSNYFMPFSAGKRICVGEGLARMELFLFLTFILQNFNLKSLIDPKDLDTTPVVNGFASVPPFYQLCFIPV

Plasma = assay: Cmax in Sprague-Dawley rat plasma at 1 umol/kg, it administered as micronized powder measured up to 24 hrs post dose by electrospray LC-MS analysis; format: ADME, cell-free; design: dose 1 umol/kg; conditions: inhaled_or_intranasal; procedure, shortened: as §2
Rattus norvegicus [7] = assay: (§5) Anti-inflammatory activity in OVA-induced airway inflammation Brown Norway rat model assessed inhibition of inflammatory cell infiltration in bronchoalveolar lavage fluid at 1 umol/kg administered intratracheally as powder formulation 2 hrs before aerosolized OVA challenge measured at 24 hrs post aerosolized OVA challenge; format: functional
Procedure, shortened: (§6)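 Male Brown Norway rats sensitized i.p. with OVA (1 mg/rat) plus Al(OH)3 (100 mg/rat) in saline on 3 consecutive days. Challenged 2–3 weeks later with nose-only 1% OVA aerosol for 30 min. Lactose-blended dry powder (10 mg/kg total powder) insufflated intratracheally; dose taken from needle weight difference. BAL with 3 × 4 mL HBSS/EDTA/HEPES at 24 h; total and differential counts by automated counter. ED50 from fitted dose–response curve.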

Rattus norvegicus [8] = organism: Rattus norvegicus; assay: Binding affinity to rat imidazoline I2 receptor; procedure, shortened: as §3
Rattus norvegicus [9] = assay: as §5, with “eosinophils recruitment” for “inflammatory cell infiltration”, “0.1” for “1”; format: functional; conditions: inhaled or nasal; procedure, shortened: as §6
[10] = Drug metabolism in human hepatocytes assessed as (S)-1-(3-(dimethylcarbamoyl)phenylsulfonyl)pyrrolidine-2-carboxylic acid metabolite formation at 10 uM after 60 mins by LC-MS/MS analysis; format: ADME, cell-based, Hepatocyte; conditions: 1 h; procedure, shortened: as §4
[11] = molecular target: T2, Sterol O-acyltransferase 1 (Rattus norvegicus) (UniProt O70536); assay: Binding affinity to rat hepatic Acyl CoA-cholesterol acyltransferase at 1 uM; procedure, shortened: as §3
T2 sequence (whole entry): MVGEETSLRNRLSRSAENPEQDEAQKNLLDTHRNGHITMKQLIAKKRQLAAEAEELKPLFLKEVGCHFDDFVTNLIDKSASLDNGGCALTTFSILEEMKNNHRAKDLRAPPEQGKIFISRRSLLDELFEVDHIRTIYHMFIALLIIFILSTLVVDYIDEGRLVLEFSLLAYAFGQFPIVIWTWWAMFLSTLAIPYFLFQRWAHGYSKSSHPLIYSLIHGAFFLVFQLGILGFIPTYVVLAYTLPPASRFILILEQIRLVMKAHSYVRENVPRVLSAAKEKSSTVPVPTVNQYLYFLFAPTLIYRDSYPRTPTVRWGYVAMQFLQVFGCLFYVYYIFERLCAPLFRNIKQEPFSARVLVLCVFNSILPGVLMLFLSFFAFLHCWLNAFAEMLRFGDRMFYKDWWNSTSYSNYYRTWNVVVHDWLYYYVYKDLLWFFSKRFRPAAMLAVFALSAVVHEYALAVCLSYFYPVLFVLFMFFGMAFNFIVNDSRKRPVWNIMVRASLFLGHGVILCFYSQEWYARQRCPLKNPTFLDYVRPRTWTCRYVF

| Compound | IC50 [1] | MRT last at 24 h [2] | inhibition (INH) [3] | Activity [4] | IC50 [5] | remaining at 1 h, 10 µM [6] | Tlast (Lung) | Activity (Cytochrome P450 2C19) | Cmax (Plasma) | inhibition (Rattus norvegicus [7]) | Activity (Rattus norvegicus [8]) | inhibition in vivo at 0.1 µmol/kg (Rattus norvegicus [9]) | Drug metabolism [10] | Activity [11] |
| --- | --- | --- | --- | --- | --- | --- | --- | --- | --- | --- | --- | --- | --- | --- |
| CN(C)C(=O)c1cccc(S(=O)(=O)N2CCS[C@H]2C(=O)O[C@@H](Cc2c(Cl)c[n+]([O-])cc2Cl)c2ccc(OC(F)F)c(OCC3CC3)c2)c1 | 0.81 µM | 1.33 h | Not Active | 94% | > 30 µM | 51% | 24 h | 69% | 9.8 pmol/g | Active | 60% | 50% | – | – |
| CN(C)C(=O)c1cccc(S(=O)(=O)N2CCC[C@H]2C(=O)O[C@@H](Cc2c(Cl)c[n+]([O-])cc2Cl)c2ccc(OC(F)F)c(OCC3CC3)c2)c1 (relative stereo) | 4.03 µM | 1.08 h | Not Active | 76% | > 30 µM | 78% | 24 h | – | 20.65 pmol/g | – | – | – | Metabolite_Notdetected | 50% |
